Assay [1] deals with Rattus norvegicus. The assay can be described thus: Androgenic activity in castrated immature Sprague-Dawley rat assessed as ventral prostate weight stimulation at 2 mg/day, po by Hersherberger assay. In kind it is functional, Prostate gland. The method in brief:
(§1)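 Castrated immature male rats were given oral doses once daily for 5 days in 20% cyclodextrin vehicle, n = 3 per group. Ventral prostate weight was normalized to the vehicle control. Percent stimulation was scaled with the vehicle group set to 0% and the testosterone-alone group set to 100%.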

Assay [2] is filed under the species Rattus norvegicus. Description: Inhibition of testosterone-enhanced ventral prostate weight in castrated immature Sprague-Dawley rat. Format: functional, Prostate gland. More on the design: concentration or dose not given beside the values. Summed up: (§2)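 This was an antagonist mode in castrated immature male rats. Animals were dosed orally once daily for 5 days at 2 mg/day in 20% cyclodextrin, together with testosterone propionate 0.1 mg/day (about 1.3 mg/kg) subcutaneously in sesame oil, n = 3 per group. Percent inhibition of prostate weight was scaled with the vehicle group set to 100% and the testosterone-alone group set to 0%.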

The test system of assay [3] is Rattus norvegicus. Description: Anabolic activity assessed as stimulation of levator ani muscle weight in castrated immature Sprague-Dawley rat at 2 mg/day, po by Hersherberger assay.
For assay [4], the species on record is Rattus norvegicus. The assay can be described thus: Androgenic activity in castrated immature Sprague-Dawley rat assessed as ventral prostate weight stimulation at 3 mg/ day by Hersherberger assay. In kind it is functional, Prostate gland. The method in brief:
as §1

Assay [5] has as its system Rattus norvegicus. The assay can be described thus: Anabolic activity assessed as stimulation of levator ani muscle weight in sc dosed castrated immature Sprague-Dawley rat by Hersherberger assay. Format: functional. The note with it: in the assay text read “po dosed” for “sc dosed”. The method in brief: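 Castrated immature male rats received testosterone propionate by subcutaneous injection at the nape of the neck, 5 mg/kg in sesame oil. Levator ani weight was measured as percent stimulation, with the vehicle control set to 0% and the testosterone-alone group set to 100%.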

Assay [6] deals with Rattus norvegicus. Description: Inhibition of ventral prostate weight in castrated immature Sprague-Dawley rat at 2 mg/day, po. Format: functional, Prostate gland. Also on record: scale not given: the % may be the effect or the level left. The method in brief:
as §2

Assay [7] relates to Rattus norvegicus. Description: Anabolic activity assessed as stimulation of levator ani muscle weight in castrated immature Sprague-Dawley rat at 5 mg/day, sc by Hersherberger assay. In kind it is functional. Summed up: (§3)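 Castrated immature male rats; agent given subcutaneously by injection at the nape of the neck in sesame oil. Compounds in the same table were dosed once daily for 5 days with N = 3/group. Tissue weight is expressed as percent stimulation, with the vehicle-treated control set to 0% and the testosterone-alone control set to 100%.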

In assay [8] the test system is Rattus norvegicus. The assay can be described thus: Androgenic activity in castrated immature Sprague-Dawley rat assessed as ventral prostate weight stimulation at 5 mg/day, sc by Hersherberger assay. Format: functional, Prostate gland. Summed up:
as §3

This is an account of results in ChEMBL document CHEMBL1146274, “Serendipitous discovery of novel imidazolopyrazole scaffold as selective androgen receptor modulators” (2007).

The Inhibition is the change of the read-out against control, counted positive when it falls.

SMILES strings stand for the structures. A value given as a limit tells only on which side of the number the result lay.

In the case of `CCN/C(=N\c1ccc(C#N)c(C(F)(F)F)c1)C1(C)CC(C(F)(F)F)=NN1` (centres undefined), the Activity is listed as below 10% in assay [1] and 50% in assay [3]. Moreover, in assay [2], the Inhibition came out at 18%.
As for `CC1(/C(=N/c2ccc(C#N)c(C(F)(F)F)c2)NS(C)(=O)=O)CC(C(F)(F)F)=NN1` (centres undefined), the Activity in assay [1] and in assay [3] was below 10% throughout. Moreover, the Inhibition in assay [2] is below 10%.
In the case of `C[C@@]12CC(C(F)(F)F)=NN1C(N)=N/C2=N\c1ccc(C#N)c(C(F)(F)F)c1`, the Activity in assay [4] came out at 29%; in assay [3] it was 72%. Also, in assay [2], the Inhibition is listed as below 10%. The ED50 in assay [5] amounted to 0.85 mg/day.
Regarding `CC12CC(c3c(F)c(F)c(F)c(F)c3F)=NN1C(N)=N/C2=N\c1ccc(C#N)c(C(F)(F)F)c1` (centres undefined), the Activity in assay [1] was below 10%; in assay [3] it was 21%. Also, in assay [2], the Inhibition is listed as below 10%.
Regarding `CCN(CC)/C(=N\c1ccc(C#N)c(C(F)(F)F)c1)C1(C)CC(C(F)(F)F)=NN1` (centres undefined), the Activity in assay [1] turned out to be 22%; in assay [3], 32%. Besides, in assay [2], the Inhibition is given as below 10%.
In the same order, the values of `CC1(/C(N)=N/c2ccc(C#N)c(C(F)(F)F)c2)CC(C(F)(F)F)=NN1` (centres undefined) are 39%, 76% and 20%.
Regarding `CN/C(=N\c1ccc(C#N)c(C(F)(F)F)c1)C1(C)CC(C(F)(F)F)=NN1` (centres undefined), the Inhibition in assay [2] worked out at 15%. The Activity turned out to be 15% in assay [6] and 17% in assay [3].
In the case of `CCOC(=O)C1=NN2C(N)=N/C(=N\c3ccc(C#N)c(C(F)(F)F)c3)C2(C)C1` (centres undefined), the Activity in assay [1] and in assay [3] was below 10% throughout. In addition, the Inhibition in assay [2] was below 10%.
On to `CCC12CC(C(F)(F)F)=NN1C(N)=N/C2=N\c1ccc(C#N)c(C(F)(F)F)c1` (centres undefined), for which the Activity in assay [1] is below 10%; in assay [3], 16%. The Inhibition in assay [2] is below 10%.
In the case of `CC12CC(C(F)(F)F)=NN1C(NC(=O)C(F)(F)F)=N/C2=N\c1ccc(C#N)c(C(F)(F)F)c1` (centres undefined), the Activity was 55% in assay [1] and 61% in assay [3]. Also, the Inhibition in assay [2] turned out to be 31%.
On to `CC12CC(C(F)(F)F)=NN1C(N)=N/C2=N\c1ccc(Cl)c(Cl)c1` (centres undefined), for which the Activity in assay [1] and in assay [3] was below 10% throughout. Besides, the Inhibition in assay [2] is reported as 31%.
With `CC12CC(C(F)(F)F)=NN1C(N)=N/C2=N\c1ccc(Br)c(C(F)(F)F)c1` (centres undefined), the Activity in assay [1] and in assay [3] was below 10% throughout. The Inhibition in assay [2] is below 10%.
`CC12CC(C(F)(F)F)=NN1C(N)=N/C2=N\c1ccc([N+](=O)[O-])c(C(F)(F)F)c1` (centres undefined): the Activity in assay [1] and in assay [3] was below 10% in each case. For the same molecule, in assay [2], the Inhibition is below 10%.
Take `CC12CC(C(F)(F)F)=NN1C(=N)O/C2=N\c1ccc(C#N)c(C(F)(F)F)c1` (centres undefined): the figures for the Activity in assay [1] and in assay [3] were 55% and 29%, respectively.
Take `CON/C(=N\c1ccc(C#N)c(C(F)(F)F)c1)C1(C)CC(C(F)(F)F)=NN1` (centres undefined): the Activity came to 14% in assay [1] and 23% in assay [3]. Also, the Inhibition in assay [2] is below 10%.
In the same order, the values of `CC1(/C(=N/c2ccc(C#N)c(C(F)(F)F)c2)NO)CC(C(F)(F)F)=NN1` (centres undefined) are below 10%, below 10% and below 10%.
For `CC12CC=NN1C(N)=N/C2=N\c1ccc(C#N)c(C(F)(F)F)c1` (centres undefined), the Activity in assay [1] and in assay [3] was below 10% throughout. In assay [2], the Inhibition is given as below 10%.
As for `C[C@]12CC(C(F)(F)F)=NN1C(N)=N/C2=N\c1ccc(C#N)c(C(F)(F)F)c1`, the Activity in assay [4] worked out at 36%; in assay [3], 91%. Besides, in assay [2], the Inhibition amounted to 30%. Moreover, in assay [5], the ED50 came to 0.07 mg/day.
As to `CCc1c(/N=C2\N=C(N)N3N=C(C(F)(F)F)CC23C)ccc(C#N)c1C(F)(F)F` (centres undefined), the Activity in assay [1] is below 10%; in assay [3], 19%. For the same molecule, in assay [2], the Inhibition is on record as below 10%.
With `CC1(/C(=N/c2ccc(C#N)c(C(F)(F)F)c2)N2CCCC2)CC(C(F)(F)F)=NN1` (centres undefined), the Activity in assay [1] and in assay [3] was below 10% in each case. Further, the Inhibition in assay [2] is given as below 10%.
With `C[C@](O)(CS(=O)(=O)c1ccc(F)cc1)C(=O)Nc1ccc(C#N)c(C(F)(F)F)c1` [(R)-BICALUTAMIDE], in assay [2], the Inhibition came out at 70%.
Take `CCC(=O)O[C@H]1CC[C@H]2[C@@H]3CCC4=CC(=O)CC[C@]4(C)[C@H]3CC[C@]12C` [TESTOSTERONE PROPIONATE]: the Activity in assay [7] and in assay [8] was 100% throughout.
